Active and inactive are the calls of the source. The rule behind the calls is not given here.
Tests used:
[1] = Cytotoxicity against human HuH7 cells expressing luc/neo after 72 hrs by MTT assay; type: cell-based, Huh-7
Hepatitis C virus = assay: Antiviral activity against HCV in human Huh-luc/neo7 cells after 72 hrs by luciferase reporter gene assay; type: functional, organism-based, Hepacivirus hominis
Summary of the method: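 Huh7 cells persistently carrying full-genome HCV replicon treated with compound (e.g., 0, 1, 5, 25, 125 µM) for 72 h; replicon translation/replication read as firefly luciferase activity; EC50 from dose-response.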

[2] = Selectivity index, ratio of CC50 for human Huh-luc/neo7 cells to EC50 for HCV
Enterovirus C [3] = assay: Antiviral activity against poliovirus infected in human RD cells assessed as destruction of RD cell monolayer pretreated at 125 uM for 72 hrs followed by viral infection and compound treatment at 250 uM for 7 hrs by light microscopy; type: functional, cell-based
Summary of the method: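 RD cells were pretreated with compound for 72 h at 125, then infected with poliovirus at an MOI of ~20 or ~600 PFU/cell and incubated at 250 for 7 h. The integrity of the cell monolayer was examined by light microscopy right after infection or at 7 h.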

RD [4] = assay: Cytotoxicity against human RD cells assessed as cell density incubated at 125 uM for 72 hrs and at 250 uM for 7 hrs by light transmission spectroscopy relative to vehicle-treated control; type: cell-based
Summary of the method: (§1)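 RD cells incubated 72 h at 125 µM, then 7 h more at 250 µM (time of PV reproduction cycle); monolayer density by light transmission imaging and nuclear morphology by fluorescence microscopy after Hoechst 33342 DNA staining, compared with untreated controls.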

Enterovirus C [5] = assay: Antiviral activity against poliovirus infected in human RD cells assessed as nuclear alteration pretreated at 125 uM for 72 hrs followed by viral infection and compound treatment at 250 uM for 7 hrs by Hoechst 33342 staining-based fluorescence microscopy; type: functional, cell-based
Summary of the method: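 RD cells were pretreated with compound for 72 h at 125, then infected with poliovirus at an MOI of ~20 or ~600 PFU/cell and held at 250 for 7 h. Nuclear DNA was stained with Hoechst33342, and nuclear alterations were scored by fluorescence microscopy right after infection or at 7 h.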

RD [6] = assay: Cytotoxicity against human RD cells assessed as morphological changes incubated at 125 uM for 72 hrs and at 250 uM for 7 hrs by Hoechst 33342 staining-based fluorescence microscopy; type: cell-based; summary of the method: as §1

Row | SMILES | CC50 at 72 h [1] [µM] | EC50 (Hepatitis C virus) [µM] | Ratio CC50/EC50 [2] | Activity (Enterovirus C [3]) | Activity (RD [4]) | Activity (Enterovirus C [5]) | Activity (RD [6])
1 | COc1ccccc1C(=O)N(C)O | > 800 | > 300 |  |  |  |  | 
2 | O=C(NO)c1ccccc1Br | 270 | 3 | 90 |  |  |  | 
3 | O=C(NO)c1ccc(Cl)cc1 | 55 | 3 | 18 |  |  |  | 
4 | O=C(NO)c1ccccc1Cl | 330 | 2 | 165 |  |  |  | 
5 | O=C(NO)c1ccccc1OCCOc1ccccc1C(=O)NO | > 800 | 35 | >23 |  |  |  | 
6 | COc1cccc(C(=O)NO)c1 | 570 | 70 | 8 |  |  |  | 
7 | COc1ccccc1C(N)=O | > 800 | > 300 |  |  |  |  | 
8 | NC(=NO)c1ccccc1 [BENZAMIDOXIME] | > 800 | 270 |  |  |  |  | 
9 | COc1ccc(C(=O)NO)cc1 | 180 | 12 | 15 |  |  |  | 
10 | O=C(NO)c1cccc([N+](=O)[O-])c1 | 160 | 5 | 32 |  |  |  | 
11 | COc1cc(C)ccc1C(=O)NO | 900 | 15 | 60 |  |  |  | 
12 | CONC(=O)c1ccccc1OC | > 800 | > 300 |  |  |  |  | 
13 | CN(O)C(=O)c1ccccc1 | 400 | 65 |  |  |  |  | 
14 | Cc1cc(Br)ccc1C(=O)NO | 120 | 0.5 | 240 |  |  |  | 
15 | COc1ccc([N+](=O)[O-])cc1C(=O)NO | 350 | 3 | 120 |  |  |  | 
16 | CONC(=O)c1ccccc1O | > 800 | > 300 |  |  |  |  | 
17 | COc1ccccc1/C(N)=N/O | > 800 | > 300 |  |  |  |  | 
18 | O=C(NO)c1cc([N+](=O)[O-])ccc1O | > 1000 | 160 | >6 |  |  |  | 
19 | NC(=O)c1ccccc1O [SALICYLAMIDE] | > 800 | > 300 |  |  |  |  | 

Row | SMILES | CC50 at 72 h [1] [µM] | EC50 (Hepatitis C virus) [µM] | Ratio CC50/EC50 [2] | Activity (Enterovirus C [3]) | Activity (RD [4]) | Activity (Enterovirus C [5]) | Activity (RD [6])
20 | Cc1ccccc1C(=O)NO | 650 | 85 | 8 |  |  |  | 
21 | Cc1ccc(C(=O)NO)c(Cl)c1 | 140 | 1.5 | 93 |  |  |  | 
22 | O=C(NO)c1ccccc1F | 300 | 15 | 20 |  |  |  | 
23 | N/C(=N\O)c1ccccc1O | 500 | 140 |  |  |  |  | 
24 | O=C(NO)c1cccc(Cl)c1 | 120 | 10 | 12 |  |  |  | 
25 | COc1ccc(C)cc1C(=O)NO | 800 | 10 | 80 |  |  |  | 
26 | CN(O)C(=O)c1ccccc1O | > 800 | > 300 |  | inactive | Non-toxic | inactive | Non-toxic
27 | O=C(NO)c1ccc(Br)cc1 | 25 | 2 | 13 |  |  |  | 
28 | O=C(NO)c1cccc(Br)c1 | 310 | 12 | 26 |  |  |  | 
29 | O=C(NO)c1ccc([N+](=O)[O-])cc1 | 70 | 3 | 23 |  |  |  | 
30 | Cc1ccc(C(=O)NO)cc1 | 110 | 8 | 14 |  |  |  | 
31 | O=C(NO)c1ccccc1[N+](=O)[O-] | 55 | 1 | 55 |  |  |  | 
32 | O=C(NO)c1ccc(Cl)cc1Cl | 140 | 0.8 | 175 |  |  |  | 
33 | CCCCOc1ccccc1C(=O)NO | 380 | 10 | 38 |  |  |  | 
34 | COc1cccc(OC)c1C(=O)NO | > 800 | 50 | >16 |  |  |  | 
35 | Cc1cccc(C(=O)NO)c1 | 340 | 20 | 17 |  |  |  | 
36 | CONC(=O)c1ccccc1 | > 800 | > 300 |  |  |  |  | 
37 | COCc1ccccc1C(=O)NO | > 1000 | 170 | >6 |  |  |  | 
